Experimental data taken from PubChem BioAssay AID492976 (The Scripps Research Institute Molecular Screening Center, 2010).
The source made the active and inactive calls.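 Rule for the calls: active = inhibition of 35% or more of the parasite aminopeptidase activity in malaria cell lysate; inactive = inhibition below 35%.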

target: Aminopeptidase N (Plasmodium falciparum (isolate 3D7)) (UniProt O96935); assay: M1 aminopeptidase activity inhibition, P. falciparum lysate – cell lysate, fluorescence, malaria cell lysate, powder samples, late-stage follow-up (AID 492976); details: H-Arg-NHMec fluorogenic substrate, at 5 µM, hits give high values
Procedure, shortened: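 Assay system: P. falciparum cell lysate; input: malaria lysate at 10 µg/mL final; buffer or medium: Tris-HCl, pH 7.5; dosing: 5 µM, one dose; incubation: 10 min preincubation, 30 min reading; technique: kinetic NHMec fluorescence, ex 370 nm, em 460 nm, 60-s intervals; measure: % inhibition vs control wells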

Chain of Aminopeptidase N (Plasmodium falciparum (isolate 3D7)) (O96935 whole entry, looked up): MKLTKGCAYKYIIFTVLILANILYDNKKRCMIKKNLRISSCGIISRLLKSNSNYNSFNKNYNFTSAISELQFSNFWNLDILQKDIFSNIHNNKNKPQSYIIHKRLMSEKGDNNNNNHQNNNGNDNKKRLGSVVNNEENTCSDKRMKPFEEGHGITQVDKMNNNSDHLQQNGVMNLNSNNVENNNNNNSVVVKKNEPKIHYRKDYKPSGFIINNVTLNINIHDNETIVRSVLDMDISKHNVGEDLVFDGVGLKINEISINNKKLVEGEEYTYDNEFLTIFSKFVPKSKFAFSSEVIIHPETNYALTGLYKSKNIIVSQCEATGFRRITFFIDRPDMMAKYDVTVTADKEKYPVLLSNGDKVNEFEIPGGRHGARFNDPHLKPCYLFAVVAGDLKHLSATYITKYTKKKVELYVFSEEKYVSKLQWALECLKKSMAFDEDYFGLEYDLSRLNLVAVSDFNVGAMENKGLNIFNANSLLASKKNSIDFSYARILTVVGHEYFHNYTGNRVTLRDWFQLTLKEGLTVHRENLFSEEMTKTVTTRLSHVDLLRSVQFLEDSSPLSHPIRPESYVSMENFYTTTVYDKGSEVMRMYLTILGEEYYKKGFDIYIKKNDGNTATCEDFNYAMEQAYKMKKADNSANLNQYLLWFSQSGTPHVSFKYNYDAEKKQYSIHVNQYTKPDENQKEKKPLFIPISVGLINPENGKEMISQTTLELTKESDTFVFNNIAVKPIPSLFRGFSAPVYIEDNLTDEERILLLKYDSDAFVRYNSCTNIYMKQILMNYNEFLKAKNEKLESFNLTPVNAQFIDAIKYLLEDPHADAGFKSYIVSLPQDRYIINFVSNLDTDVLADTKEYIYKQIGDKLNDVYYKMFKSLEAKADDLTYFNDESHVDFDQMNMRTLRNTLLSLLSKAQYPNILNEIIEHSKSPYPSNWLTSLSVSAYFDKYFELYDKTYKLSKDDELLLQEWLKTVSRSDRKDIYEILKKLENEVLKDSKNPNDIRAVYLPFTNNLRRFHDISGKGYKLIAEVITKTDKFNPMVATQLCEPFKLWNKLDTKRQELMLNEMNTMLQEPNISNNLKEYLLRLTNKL

SMILES	inhibition
O=C(O)CCC(=O)N1N=C(c2c(-c3ccccc3)c3cc(Cl)ccc3[nH]c2=O)CC1c1ccco1 (stereo not drawn)	2% (inactive)
O=C(Nn1c(C2CCC2)nc2ccccc2c1=O)c1cccs1	0% (inactive)
COc1ccc(OC)c(/C=C2\SC(=S)N(C(C(=O)O)c3ccccc3)C2=O)c1 (stereo not drawn)	0% (inactive)
O=C1N=c2ccccc2=C1c1sc(=S)n(NC(=O)c2cccc(O)c2)c1O	17% (inactive)
O=C1N=c2ccccc2=C1c1sc(=S)n(NC(=O)c2ccccc2)c1O	0% (inactive)
O=C1/C(=C/c2cccs2)SC(=S)N1NS(=O)(=O)c1ccccc1	0% (inactive)
O=C(NCc1ccco1)C1CCCN(S(=O)(=O)c2cccc3nonc23)C1 (stereo not drawn)	0% (inactive)
COc1ccc(C2CC(c3c(-c4ccccc4)c4cc(Cl)ccc4[nH]c3=O)=NN2C(=O)CCC(=O)O)cc1 (stereo not drawn)	0% (inactive)
CC(=O)N1N=C(c2c(O)n(C)c(=O)n(C)c2=O)CC1c1ccccc1 (stereo not drawn)	0% (inactive)
O=C(NCCC1=CCCCC1)C1CCN(S(=O)(=O)c2ccc(Br)s2)CC1	13% (inactive)
O=C(NCc1cccc(F)c1)C1CCN(S(=O)(=O)Cc2ccccc2)CC1	35%
O=C(O)CCC(=O)N1N=C(c2c(-c3ccccc3)c3cc(Cl)ccc3[nH]c2=O)CC1c1cccs1 (stereo not drawn)	3% (inactive)
COc1ccccc1-c1nc2ccccc2c(=O)n1NC(=O)c1cccs1	0% (inactive)
